Experimental data of several laboratories.
Protocols differ between the studies behind these lines.
Target: Serine/threonine-protein kinase TBK1 (TBK1, Homo sapiens, UniProt Q9UHD2)
One construct used (Q9UHD2 1-729): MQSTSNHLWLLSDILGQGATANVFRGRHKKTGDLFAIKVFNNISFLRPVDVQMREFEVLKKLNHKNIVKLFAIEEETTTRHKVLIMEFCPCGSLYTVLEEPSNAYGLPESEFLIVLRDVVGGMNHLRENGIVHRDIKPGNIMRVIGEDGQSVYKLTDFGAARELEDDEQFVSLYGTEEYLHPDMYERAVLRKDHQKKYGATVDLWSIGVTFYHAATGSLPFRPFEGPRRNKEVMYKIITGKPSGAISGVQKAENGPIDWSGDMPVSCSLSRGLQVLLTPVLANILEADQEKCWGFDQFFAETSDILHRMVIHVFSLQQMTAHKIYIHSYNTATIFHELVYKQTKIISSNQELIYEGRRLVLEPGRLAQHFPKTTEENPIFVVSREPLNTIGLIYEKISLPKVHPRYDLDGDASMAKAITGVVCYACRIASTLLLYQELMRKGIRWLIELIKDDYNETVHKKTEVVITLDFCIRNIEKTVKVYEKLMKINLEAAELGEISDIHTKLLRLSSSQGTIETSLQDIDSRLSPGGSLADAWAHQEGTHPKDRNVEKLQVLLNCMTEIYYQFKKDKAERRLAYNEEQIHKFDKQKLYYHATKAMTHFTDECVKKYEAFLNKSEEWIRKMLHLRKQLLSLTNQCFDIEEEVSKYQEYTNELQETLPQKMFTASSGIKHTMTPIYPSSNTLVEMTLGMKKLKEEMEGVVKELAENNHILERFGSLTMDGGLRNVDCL

Cn1cc(-c2cc(F)cc(N3CCn4c(cc5c4CCCC5)C3=O)c2CO)cc(Nc2ccc(N3CCN(C4COC4)CC3)cn2)c1=O  inhibition (enzyme activity; inhibitor; 0.1 µM): 18%
Cc1nn(C)cc1-c1nc2c(N3CCN(Cc4ccc(Cl)cc4)CC3)c(Cl)cnc2[nH]1  remaining binding (binding; competition with immobilised ligand; 1 µM): 90%
C#Cc1n[nH]c2c(-c3cn([C@@H](C)c4ccccc4)c(=O)[nH]c3=O)cc(F)cc12  inhibition (enzyme activity; inhibitor; 0.1 µM): 4.4%
COc1ncccc1-c1cnn2ccc(N3CCN(C(=O)OC(C)C)CC3)nc12  remaining binding (binding; competition with immobilised ligand; 1 µM): 78%
N#CC1(c2ccccn2)CCN(Cc2cc(C(=O)O)c(=O)n3ccccc23)CC1  remaining binding (cell-free assay; competition with immobilised ligand; 1 µM): 98%
COc1cc(Nc2ncc(F)c(Nc3ccc4c(n3)NC(=O)C(C)(C)O4)n2)cc(OC)c1OC  inhibition (binding; 10 µM): 100%
Cn1cncc1[C@](O)(COc1ccc(C#N)cc1-c1ccc(OC(F)(F)F)cc1)c1ccc(C#N)cc1  remaining binding (cell-free assay; competition with immobilised ligand; 1 µM): 100%
CC(C)(C)c1cc(C=C(C#N)C#N)cc(Br)c1O  remaining activity (enzyme activity; inhibitor; 0.5 µM): 90.2%
Cn1cc(-c2cccc(N3CCc4c(sc5c4CC(C)(C)C5)C3=O)c2CO)cc(Nc2ccncn2)c1=O  inhibition (enzyme activity; inhibitor; 1 µM): 4%
C#Cc1n[nH]c2c(-c3cn(C(C)c4ccccn4)c(=O)[nH]c3=O)cc(F)cc12 (centres unmarked)  inhibition (enzyme activity; inhibitor; 1 µM): 6.5%
O=c1[nH]c2ccccc2n1C1CCN(Cc2ccc(-c3[nH]c4cc5ncnc5cc4nc3-c3ccccc3)cc2)CC1  remaining signal (cell-free assay; 0.5 µM): 92.7%
